pIC50: −log10 of the molar value.
Biological target: Acyl carrier protein,/NADH dehydrogenase [ubiquinone] flavoprotein 1, mitochondrial (Bos taurus, UniProt P25708+P52505)
Test: Inhibition of NADH oxidase activity.
How it was run: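 Beef-heart submitochondrial particles (sonicated frozen-thawed mitochondria), preactivated with 300 µM NADH, assayed at 22 °C in 50 mM potassium phosphate pH 7.4, 1 mM EDTA (0.28 nM complex I). Aerobic oxidation of 75 µM NADH with no added quinone, followed at 340 nm. Ethanolic compound added cumulatively, 5 min on ice per step, ethanol ≤2%. IC50 is the final concentration giving 50% inhibition.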

Chain of Acyl carrier protein,/NADH dehydrogenase [ubiquinone] flavoprotein 1, mitochondrial (P25708 21-464 limits assumed, other chains not shown): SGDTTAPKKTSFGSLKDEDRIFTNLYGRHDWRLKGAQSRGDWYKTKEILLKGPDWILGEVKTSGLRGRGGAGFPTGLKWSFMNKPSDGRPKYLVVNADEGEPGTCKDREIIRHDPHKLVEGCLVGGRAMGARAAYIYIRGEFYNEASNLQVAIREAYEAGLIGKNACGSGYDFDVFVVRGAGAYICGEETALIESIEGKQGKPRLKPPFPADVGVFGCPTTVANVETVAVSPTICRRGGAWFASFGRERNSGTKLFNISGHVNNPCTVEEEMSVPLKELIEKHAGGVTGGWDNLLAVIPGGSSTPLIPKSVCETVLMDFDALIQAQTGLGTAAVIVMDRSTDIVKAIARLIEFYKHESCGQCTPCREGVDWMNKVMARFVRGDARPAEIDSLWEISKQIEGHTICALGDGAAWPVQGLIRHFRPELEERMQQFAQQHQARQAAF

CCCCCCCCCCC(N=O)[C@H]1CC[C@@H]([C@@H]2CC[C@H]([C@H](O)CCCCCCCCCCC(CC3=C[C@H](C)OC3=O)N=O)O2)O1 (some centres not stated) [3-{13-Hydroxy-2-hydroxyimino-13-[5'-(1-hydroxyimino-undecyl)-octahydro-[2,2']bifuranyl-5-yl]-tridecyl}-5-methyl-5H-furan-2-one(4,24-didehydroxy-4,24-dihydroxyliminorolliniastatin-1)]
pIC50: 9.47

CCCCCCCCCC[C@H](O)[C@H]1CC[C@H]([C@H]2CC[C@H]([C@H](O)CCCCC(CCCCCCCC3=C[C@H](C)OC3=O)N=O)O2)O1 (some centres not stated) [10-oxime-guanacone]
pIC50: 9.47

— BindingDB's records for doi:10.1021/jm000911j (Universidad De Valencia, 2000)
